Active and inactive are the calls of the source.
What was measured:
[1] = system: MDA-MB-231; assay: Cytotoxicity against human MDA-MB-231 cells assessed as decrease in ATP production at 10 uM after 24 to 48 hrs by CellTiter-Glo luminescent assay; format: functional, cell-based
[2] = system: MDA-MB-231; assay: Induction of apoptosis in human MDA-MB-231 cells assessed as mitochondrial membrane disruption by measuring red to green fluorescence ratio at 10 uM after 24 hrs by JC-1 staining based microscopic method relative to control; format: functional
Method in brief: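 Cells exposed for 24 h at 10 µM, then stained with the cationic dye JC-1. Red (aggregate, intact inner membrane) to green (monomer) fluorescence ratio expressed relative to DMSO control. Mean±SEM of three experiments.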

[3] = system: MDA-MB-231; assay: Cytotoxicity against human MDA-MB-231 cells assessed as decrease in cell adherence at 40 uM after 48 hrs by crystal violet staining based assay; format: functional
[4] = system: MDA-MB-231; assay: Induction of apoptosis in human MDA-MB-231 cells assessed as increase in caspases 3/7 activity at 10 uM after 48 hrs by Caspase-Glo assay; format: functional, cell-based
[5] = system: MDA-MB-231; assay: Cytotoxicity against human MDA-MB-231 cells assessed as decrease in cell viability at 40 uM after 48 hrs by crystal violet staining based assay; format: functional
[6] = system: MDA-MB-231; assay: Induction of apoptosis in human MDA-MB-231 cells at 10 uM after 48 hrs by annexin VFITC/7AAD staining based flow cytometry; format: functional, cell-based
Method in brief: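 Annexin V-FITC/7AAD flow cytometry of cells after 48 h at 10 µM. Quadrants: E4 annexin V only (early apoptotic), E2 dual-stained (late apoptotic), E1 7AAD only, E3 unstained (viable). Compared with DMSO control. Mean±SEM from three experiments.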

[7] = system: MDA-MB-231; assay: Cell cycle arrest in human MDA-MB-231 cells at 10 uM after 24 hrs by propidium iodide staining based flow cytometric analysis
[8] = system: MDA-MB-231; assay: Induction of mitochondrial membrane disruption in human MDA-MB-231 cells assessed as mitochondrial cardiolipin level at 14 uM after 24 hrs relative to control; format: functional

Measured: Activity

Cc1ccc(NC(=O)NCCCCCCCCCCCCCCCC(=O)O)cc1
inactive: [1] | [2]

O=C(O)CCCCCCCCCCCCCCCNC(=O)Nc1ccc(Cl)c(Cl)c1
not listed: [8]
inactive: all other assays above

O=C(O)CCCCCCCCCCCCCCCNC(=O)Nc1ccc(I)cc1
inactive: [1] | [2]

CCNC(=O)NCCCCCCCCCCCCCCCC(=O)O
inactive: [1] | [8] | [2] | [6] | [7]

O=C(O)CCCCCCCCCCCCCCCNC(=O)Nc1ccc(F)cc1
inactive: [1] | [2]

O=C(O)CCCCCCCCCCCCCCCNC(=O)Nc1ccc(Cl)cc1
inactive: [1] | [2]
